What all share (type): functional
Data set [1] deals with Lanosterol 14-alpha demethylase (Candida albicans (strain SC5314 / ATCC MYA-2876) (Yeast), UniProt P10613). Briefly: Anticandida activity- (MIC90 compound) / (MIC90 bifonazole).
In data set [2] the test system is Candida albicans. As to the kind of experiment: In vitro antifungal activity against 40 strains of Candida albicans at pH 5.8; (range is from 1 to 16). In outline:
(§1)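 Broth serial-dilution MIC against 40 clinical C. albicans isolates from hospitalized patients, grown in Sabouraud broth at pH 7.2 or 5.8. Cells were pre-grown 18 h at 37 °C, inoculated at 10³/mL, and read at 24 h, 37 °C. Doubling dilutions ran 0.25–256 μg/mL from a DMSO/water solution. MIC was the lowest concentration with no visible growth against a DMSO/water blank.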

Data set [3] relates to Candida. As to the kind of experiment: Tested In vitro for antifungal activity against Candida species. at pH 7.2; (percent of resistant species at 256 ug/mL). In outline: (§2)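 Broth serial-dilution test in Sabouraud broth at pH 7.2 or 5.8, against 3 fresh clinical non-albicans isolates (two C. glabrata, one C. krusei). Inocula were 10³/mL, pre-grown 18 h at 37 °C. Compound was twofold-diluted over 0.25–256 µg/mL and read at 24 h, 37 °C for visible growth.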

In data set [4] the test system is Candida albicans. Briefly: In vitro antifungal activity against 40 strains of Candida albicans at pH 5.8. The gist of the method: as §1
For data set [5], the system named is Candida albicans. As to the kind of experiment: IIn vitro antifungal activity against 40 strains of Candida albicans at pH 5.8; (percent of resistant species at 256 ug/mL). The gist of the method:
(§3)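 Broth serial-dilution test in Sabouraud broth at pH 7.2 or 5.8, against 40 fresh clinical C. albicans isolates from hospitalized patients. Inocula were 10³/mL, pre-grown 18 h at 37 °C in Sabouraud dextrose broth. Compound from a DMSO/water stock was twofold-diluted over 0.25–256 µg/mL. Visible growth was read at 24 h, 37 °C.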

The subject of data set [6] is Candida albicans. As to the kind of experiment: In vitro antifungal activity against 40 strains of Candida albicans at pH 7.2; (percent of resistant species at 256 ug/mL). The gist of the method: as §3
For data set [7], the system named is Candida albicans. As to the kind of experiment: In vitro antifungal activity against 40 strains of Candida albicans at pH 7.2; minimum inhibitory concentration (range is from 4 to 64). In outline: as §1
The subject of data set [8] is Candida. As to the kind of experiment: Tested In vitro for antifungal activity against Candida species. at pH 7.2; (range is from 4 to 32). In outline:
(§4)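 Liquid serial-dilution MIC against 3 freshly isolated clinical Candida strains (two C. glabrata, one C. krusei) in Sabouraud broth at pH 7.2 or 5.8. Inoculum was 10³/mL after 18 h pre-culture at 37 °C, read at 24 h, 37 °C. Range was 0.25–256 μg/mL. Endpoint was no visible growth versus a DMSO/water blank.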

In data set [9] the test system is Candida. As to the kind of experiment: Tested in vitro for antifungal activity against Candida species. at pH 5.8 ( range is from 8 to 16). The gist of the method:
as §4

Data set [10] relates to Candida. Briefly: Tested In vitro for antifungal activity against Candida species. at pH 7.2. In outline: as §4
In data set [11] the test system is Candida. As to the kind of experiment: Tested in vitro for antifungal activity against Candida species. at pH 5.8. The gist of the method:
as §4

The test system of data set [12] is Candida albicans. As to the kind of experiment: In vitro antifungal activity against 40 strains of Candida albicans at pH 7.2. The gist of the method: as §1
The subject of data set [13] is Candida. As to the kind of experiment: In vitro antifungal activity against 40 strains at pH 5.8,(percent of resistant species at 256 ug/mL). In outline: as §3
The test system of data set [14] is Candida albicans. Briefly: IIn vitro antifungal activity against 40 strains of Candida albicans at pH 7.2; minimum inhibitory concentration (range is from 0.5 to 16). In outline:
as §1

Data set [15] deals with Candida albicans. Briefly: In vitro antifungal activity against 40 strains of Candida albicans at pH 5.8; (range is from 0.25 to 32). The gist of the method: as §1
The subject of data set [16] is Candida. Briefly: Tested in vitro for antifungal activity against Candida species. at pH 5.8 (percent of resistant species at 256 ug/mL). In outline: as §2
The test system of data set [17] is Candida. As to the kind of experiment: Tested In vitro for antifungal activity against Candida species. at pH 7.2; (range is from 8 to 16). The gist of the method: as §4
Data set [18] relates to Candida. Briefly: Tested in vitro for antifungal activity against Candida species. at pH 5.8; (range is from 4 to 8). In outline: as §4

≈ marks a conversion by molar mass, not a printed value.

Sequence of Lanosterol 14-alpha demethylase (P10613 whole entry): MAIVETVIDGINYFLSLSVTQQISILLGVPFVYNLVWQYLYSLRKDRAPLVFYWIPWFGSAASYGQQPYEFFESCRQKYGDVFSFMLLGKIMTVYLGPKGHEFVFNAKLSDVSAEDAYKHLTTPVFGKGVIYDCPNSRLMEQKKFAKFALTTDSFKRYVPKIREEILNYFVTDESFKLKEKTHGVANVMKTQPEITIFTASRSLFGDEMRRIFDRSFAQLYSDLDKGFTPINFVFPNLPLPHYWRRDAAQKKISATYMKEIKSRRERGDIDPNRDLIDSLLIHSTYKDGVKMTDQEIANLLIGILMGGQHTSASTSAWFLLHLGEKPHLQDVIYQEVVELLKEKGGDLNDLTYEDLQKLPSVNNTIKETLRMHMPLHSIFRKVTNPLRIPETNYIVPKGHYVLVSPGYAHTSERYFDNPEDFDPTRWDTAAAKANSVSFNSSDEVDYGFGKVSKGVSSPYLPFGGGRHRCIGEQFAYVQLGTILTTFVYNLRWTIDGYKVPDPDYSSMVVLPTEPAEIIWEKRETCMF

`COc1ccc([C@H](Cc2ccc(Cl)cc2)n2ccnc2)cc1`: the Ratio in [1] is recorded as 4.

`COc1ccc([C@@H](Cc2ccc(Cl)cc2Cl)n2ccnc2)cc1`: the Ratio in data set [1] was 3.6.

Take `COc1ccc([C@H](Cc2cccc(-n3cccc3)c2)n2ccnc2)cc1`: the Ratio in [1] came to 58.

As for `COc1ccc([C@H](Cc2ccccc2F)n2ccnc2)cc1`, the Ratio in data set [1] is listed as 63.

Regarding `COc1ccc([C@H](Cc2ccccc2Cl)n2ccnc2)cc1`, in data set [1], the Ratio was determined as 63.

On to `COc1ccc([C@H](Cc2ccc(Cl)cc2)n2cnnc2)cc1`, for which the Ratio in data set [1] was 63.

Regarding `COc1ccc([C@H](Cc2ccc(N)cc2)n2ccnc2)cc1`, in [1], the Ratio is 2.1.

`COc1ccc([C@H](Cc2ccc(F)cc2)n2ccnc2)cc1`: the Ratio in [1] worked out at 16.

Turning to `Clc1ccc(-c2cn(Cc3ccc(Cl)cc3Cl)cc2[C@@H](c2ccccc2)n2ccnc2)cc1`, the Ratio in data set [1] came out at 40.

For the compound `Clc1ccc(Cn2cc(-c3ccccc3)c([C@@H](c3ccccc3)n3ccnc3)c2)c(Cl)c1`, the Ratio in [1] turned out to be 22.

With `COc1ccc(-c2cn(Cc3ccc(Cl)cc3Cl)cc2[C@@H](c2ccccc2)n2ccnc2)cc1`, in data set [1], the Ratio amounted to 41.

For `Fc1ccc(-c2c[nH]cc2[C@@H](c2ccccc2)n2ccnc2)cc1`, the Ratio in data set [1] stood at 1.

`Clc1ccc(-c2c[nH]cc2[C@@H](c2ccccc2)n2ccnc2)cc1`: the Ratio in data set [1] came to 0.46.

Turning to `Fc1ccc([C@@H](c2ccn(-c3ccc(F)cc3)c2)n2ccnc2)cc1`, in [1], the Ratio was 1.

With `Cc1ccc([C@H](c2ccn(-c3ccc(Cl)cc3)c2)n2ccnc2)cc1`, the Ratio in data set [1] is given as 0.89.

On to `Fc1ccc(-n2ccc([C@@H](c3ccccc3)n3ccnc3)c2)cc1`, for which the Ratio in [1] is given as 4.

`Cc1ccc([C@H](c2ccn(-c3ccc(F)cc3)c2)n2ccnc2)cc1`: the Ratio in data set [1] was found to be 1.9.

With `Cn1cc(-c2ccc(F)cc2)c([C@@H](c2ccccc2)n2ccnc2)c1`, in data set [1], the Ratio is recorded as 4.

As for `Cc1ccc(-c2cn(Cc3ccc(Cl)cc3Cl)cc2[C@@H](c2ccccc2)n2ccnc2)cc1`, the Ratio in data set [1] is on record as 42.

On to `Cn1cc(-c2ccccc2)c([C@H](c2ccccc2)n2ccnc2)c1`, for which, in [1], the Ratio was 4.

With `Cc1ccc(-c2cn(C)cc2[C@@H](c2ccccc2)n2ccnc2)cc1`, the Ratio in data set [1] is reported as 3.8.

With `COc1ccc([C@H](Cc2ccccc2-n2cccc2)n2ccnc2)cc1`, in data set [1], the Ratio is given as 7.2.

With `COc1ccc(C[C@@H](c2ccc(OC)cc2)n2cnnc2)cc1`, the Ratio in data set [1] is 64.

For `COc1ccc([C@H](Cc2ccccc2[N+](=O)[O-])n2ccnc2)cc1`, in [1], the Ratio came out at 123.

In the case of `COc1ccc([C@H](Cc2cccc(F)c2)n2ccnc2)cc1`, in [1], the Ratio amounted to 66.

Take `Cn1cc(-c2ccc(Cl)cc2)c([C@@H](c2ccccc2)n2ccnc2)c1`: the Ratio in [1] is recorded as 0.9.

For `Fc1ccc([C@H](c2ccn(-c3ccccc3)c2)n2ccnc2)cc1`, the Ratio in [1] is reported as 2.

Consider `Fc1ccc(-n2ccc([C@H](c3ccc(Cl)cc3)n3ccnc3)c2)cc1`, for which, in data set [1], the Ratio amounted to 1.8.

`COc1ccc([C@H](Cc2cccc(Cl)c2)n2ccnc2)cc1`: the Ratio in data set [1] amounted to 32.

Turning to `COc1ccc(C[C@@H](c2ccc(OC)cc2)n2ccnc2)cc1`, in [1], the Ratio is 8.

Turning to `COc1ccc([C@H](Cc2ccc([N+](=O)[O-])cc2)n2ccnc2)cc1`, the Ratio in [1] worked out at 32.

For the compound `Clc1ccc(-n2ccc([C@@H](c3ccccc3)n3ccnc3)c2)cc1`, the Ratio in data set [1] is recorded as 0.5.

In the case of `Fc1ccc([C@@H](c2ccn(-c3ccc(Cl)cc3)c2)n2ccnc2)cc1`, the Ratio in data set [1] stood at 1.8.

With `Clc1ccc([C@@H](c2ccn(-c3ccc(Cl)cc3)c2)n2ccnc2)cc1`, the Ratio in data set [1] is on record as 3.

For `Cc1ccc([C@H](c2ccn(-c3ccccc3)c2)n2ccnc2)cc1`, the Ratio in [1] is recorded as 1.

With `c1ccc([C@H](c2ccn(-c3ccccc3)c2)n2ccnc2)cc1`, in [1], the Ratio is 4.1.

Consider `Nc1ccc([C@@H](c2ccccc2)n2ccnc2)cc1`, for which, in data set [1], the Ratio is 2.5.

For the compound `Clc1ccc([C@@H](c2ccc(-n3cccc3)cc2)n2ccnc2)cc1`, the Ratio in data set [1] is 0.5.

On to `Cc1ccc([C@H](c2ccc([N+](=O)[O-])cc2)n2ccnc2)cc1`, for which the Ratio in data set [1] amounted to 0.5.

With `O=[N+]([O-])c1ccc([C@@H](c2ccc(Cl)cc2)n2ccnc2)cc1`, the Ratio in data set [1] is listed as 1.

As for `Cc1ccc([C@@H](c2ccc(NC(=O)c3ccc(Cl)cc3Cl)cc2)n2ccnc2)cc1`, the Ratio in data set [1] amounted to 0.7.

Regarding `Cc1ccc([C@@H](c2ccc(-n3cccc3)cc2)n2ccnc2)cc1`, the Ratio in data set [1] was found to be 0.13.

For the compound `O=[N+]([O-])c1ccc([C@@H](c2ccccc2)n2ccnc2)cc1`, the Ratio in [1] is reported as 2.2.

Turning to `c1ccc([C@@H](c2ccc(-n3cccc3)cc2)n2ccnc2)cc1`, the Ratio in data set [1] was determined as 0.25.

`CCC(c1ccc(Cl)cc1)[C@@H](c1ccc(OC)cc1)n1cncn1` (some centres not stated): the Ratio in [1] is 29.

`CC[C@@H](c1ccc(Cl)cc1)[C@@H](c1ccc(OC)cc1)n1cnnc1`: the Ratio in data set [1] turned out to be 63.

Consider `COc1ccc([C@@H]([C@@H](Cc2ccc(Cl)cc2Cl)c2ccc(Cl)cc2)n2cncn2)cc1`, for which the Ratio in data set [1] stood at 62.

`CC[C@@H](c1ccc([N+](=O)[O-])cc1)[C@H](c1ccc(OC)cc1)n1ccnc1`: the Ratio in [1] is on record as 7.3.

Take `COc1ccc([C@@H]([C@@H](Cc2ccc(Cl)cc2Cl)c2ccc(Cl)cc2)n2ccnc2)cc1`: the Ratio in data set [1] turned out to be 10.5.

As for `COc1ccc([C@H]([C@@H](Cc2ccc(Cl)cc2Cl)c2ccc(OC)cc2)n2ccnc2)cc1`, in [1], the Ratio stood at 21.

Turning to `FC(F)(F)c1ccc(-c2c[nH]cc2[C@@H](c2ccc(Cl)cc2Cl)n2ccnc2)cc1`, the Range in [2] came out at 16 µg/mL; in [7], 64 µg/mL; in [8] it was 32 µg/mL; in data set [9], 16 µg/mL. For the same compound, the Resistance in data set [3], in [5], in data set [6] and in [13] was 0% throughout. Also, the MIC – broadly, the smallest concentration in the dilution series that meets the test's criterion for growth inhibition – in data set [4] amounted to 4.8 µg/mL (≈ 11 µM); in data set [10] it was 17.3 µg/mL (≈ 39.7 µM); in [11], 16 µg/mL (≈ 36.7 µM); in data set [12], 7.63 µg/mL (≈ 17.5 µM). Also, the MIC50 (commonly an inhibitory concentration at the 50% level, which refers to growth in some studies and to a panel of isolates in others) in data set [4] was determined as 4 µg/mL (≈ 9.17 µM); in [10], 16 µg/mL (≈ 36.7 µM); in data set [11], 16 µg/mL (≈ 36.7 µM); in data set [12], 4 µg/mL (≈ 9.17 µM). Also, the MIC90 – broadly, an inhibitory concentration at the 90% level, which refers to growth in some studies and to a panel of isolates in others – in data set [4] turned out to be 8 µg/mL (≈ 18.3 µM); in data set [10], 32 µg/mL (≈ 73.4 µM); in [11], 16 µg/mL (≈ 36.7 µM); in [12] it was 8 µg/mL (≈ 18.3 µM).

Consider `CCn1cc(-c2ccc(Cl)cc2)c([C@H](c2ccc(Cl)cc2Cl)n2ccnc2)c1`, for which the Range in [14] stood at 16 µg/mL; in data set [15], 32 µg/mL; in data set [17], 16 µg/mL; in [18], 8 µg/mL. Besides, the Resistance in [3], in data set [16], in [5] and in data set [6] was 0% each time. Moreover, the MIC in [4] stood at 2.36 µg/mL (≈ 5.48 µM); in data set [10] it was 13.3 µg/mL (≈ 30.9 µM); in [11], 5.33 µg/mL (≈ 12.4 µM); in data set [12] it was 3.2 µg/mL (≈ 7.43 µM). The MIC50 in data set [4] was determined as 1 µg/mL (≈ 2.32 µM); in data set [10], 16 µg/mL (≈ 37.1 µM); in data set [11] it was 4 µg/mL (≈ 9.29 µM); in data set [12], 1 µg/mL (≈ 2.32 µM). Moreover, the MIC90 was 2 µg/mL (≈ 4.64 µM) in [4], 16 µg/mL (≈ 37.1 µM) in [10], 8 µg/mL (≈ 18.6 µM) in data set [11] and 2 µg/mL (≈ 4.64 µM) in data set [12]. The Ratio in [1] was found to be 2.9.

As to `COc1ccc([C@H](Cc2ccccc2Cl)n2cncn2)cc1`, the Ratio in [1] is on record as 32.
